Columns and labels:
hNPT4 = target: T1, hNPT4 (Homo sapiens, UniProt O00476); assay: hNPT4 expressing oocytes, [14C]UA uptake inhibition; assay type: cell-based; conditions: for [14C]UA uptake inhibition via hNPT4, inhibitor outside: inhibitor in uptake solution
T1 sequence (O00476 1-498 isoform O00476-2): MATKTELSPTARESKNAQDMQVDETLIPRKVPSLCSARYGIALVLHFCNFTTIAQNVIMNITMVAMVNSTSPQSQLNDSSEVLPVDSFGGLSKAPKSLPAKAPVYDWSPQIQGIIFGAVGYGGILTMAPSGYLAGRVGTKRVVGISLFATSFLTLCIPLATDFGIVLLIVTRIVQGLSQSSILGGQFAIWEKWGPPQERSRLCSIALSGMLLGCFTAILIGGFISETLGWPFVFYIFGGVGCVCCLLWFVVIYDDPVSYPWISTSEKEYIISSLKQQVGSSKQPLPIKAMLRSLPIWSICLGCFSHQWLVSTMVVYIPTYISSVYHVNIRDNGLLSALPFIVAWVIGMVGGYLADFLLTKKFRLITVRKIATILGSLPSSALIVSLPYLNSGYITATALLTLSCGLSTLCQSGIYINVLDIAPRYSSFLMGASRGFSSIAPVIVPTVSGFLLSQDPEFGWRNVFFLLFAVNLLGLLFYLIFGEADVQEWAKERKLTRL
Outline: (§1)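 Xenopus oocytes were injected with 25 ng cRNA for hNPT4 or hOAT10 and held 2–3 days at 18 ± 2 °C. [14C]uric acid uptake was measured at room temperature in ND96. Inhibitor was either added to the uptake solution (outside) or injected into the oocyte (46 nL, inside); injected oocytes were washed and then incubated 60 min with substrate. Uptake was stopped with ice-cold washes, oocytes were SDS-solubilised and counted by scintillation, and results are mean ± S.D.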

hOAT3 = target: T2, hOAT3 (Homo sapiens, UniProt Q8TCC7); assay: hOAT3 expressing oocytes, [14C]UA uptake inhibition; assay type: cell-based; conditions: inhibitor injected inside the oocyte
T2 sequence (Q8TCC7 1-542): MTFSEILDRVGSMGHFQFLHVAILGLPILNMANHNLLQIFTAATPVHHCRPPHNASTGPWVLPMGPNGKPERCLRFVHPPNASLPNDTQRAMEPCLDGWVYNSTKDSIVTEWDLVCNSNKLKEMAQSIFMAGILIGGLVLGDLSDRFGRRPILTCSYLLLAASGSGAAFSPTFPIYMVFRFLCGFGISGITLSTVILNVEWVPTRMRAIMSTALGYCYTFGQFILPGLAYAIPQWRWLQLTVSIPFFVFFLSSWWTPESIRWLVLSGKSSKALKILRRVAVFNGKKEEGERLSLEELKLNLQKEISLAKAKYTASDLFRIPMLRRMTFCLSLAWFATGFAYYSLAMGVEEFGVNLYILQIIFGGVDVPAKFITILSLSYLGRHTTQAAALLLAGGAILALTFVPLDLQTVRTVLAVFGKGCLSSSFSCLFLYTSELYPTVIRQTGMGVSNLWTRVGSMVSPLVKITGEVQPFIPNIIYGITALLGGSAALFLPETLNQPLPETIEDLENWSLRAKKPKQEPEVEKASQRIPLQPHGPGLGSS

hOAT1 = target: T3, hOAT1 (Homo sapiens, UniProt Q4U2R8); assay: hOAT1 expressing oocytes, [14C]UA uptake inhibition; assay type: cell-based; conditions: inhibitor injected inside the oocyte
T3 sequence (Q4U2R8 1-563): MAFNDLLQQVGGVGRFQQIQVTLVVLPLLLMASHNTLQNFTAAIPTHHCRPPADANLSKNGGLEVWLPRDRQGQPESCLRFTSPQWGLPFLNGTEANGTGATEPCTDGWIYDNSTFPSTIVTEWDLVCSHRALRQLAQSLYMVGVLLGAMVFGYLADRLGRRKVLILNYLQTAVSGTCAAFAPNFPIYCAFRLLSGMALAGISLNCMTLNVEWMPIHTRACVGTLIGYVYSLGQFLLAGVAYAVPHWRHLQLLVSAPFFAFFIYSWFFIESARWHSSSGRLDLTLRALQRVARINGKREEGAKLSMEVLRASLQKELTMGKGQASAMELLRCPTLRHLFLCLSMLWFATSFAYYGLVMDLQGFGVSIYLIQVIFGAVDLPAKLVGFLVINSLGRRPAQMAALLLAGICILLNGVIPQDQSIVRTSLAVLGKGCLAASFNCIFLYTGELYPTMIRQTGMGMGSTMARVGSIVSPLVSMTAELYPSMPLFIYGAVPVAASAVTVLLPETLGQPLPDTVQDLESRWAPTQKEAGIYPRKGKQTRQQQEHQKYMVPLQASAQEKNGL

hOAT10 = hOAT10 (Homo sapiens, UniProt Q9Y226); assay: hOAT10 expressing oocytes, [14C]UA uptake inhibition; assay type: cell-based; conditions: for [14C]UA uptake inhibition via hOAT10, inhibitor inside: inhibitor injected inside the oocyte
Outline: as §1

hURAT1 = target: T4, hURAT1 (Homo sapiens, UniProt Q96S37); assay: hURAT1 expressing oocytes, [14C]UA uptake inhibition; assay type: cell-based
T4 sequence (Q96S37 1-553): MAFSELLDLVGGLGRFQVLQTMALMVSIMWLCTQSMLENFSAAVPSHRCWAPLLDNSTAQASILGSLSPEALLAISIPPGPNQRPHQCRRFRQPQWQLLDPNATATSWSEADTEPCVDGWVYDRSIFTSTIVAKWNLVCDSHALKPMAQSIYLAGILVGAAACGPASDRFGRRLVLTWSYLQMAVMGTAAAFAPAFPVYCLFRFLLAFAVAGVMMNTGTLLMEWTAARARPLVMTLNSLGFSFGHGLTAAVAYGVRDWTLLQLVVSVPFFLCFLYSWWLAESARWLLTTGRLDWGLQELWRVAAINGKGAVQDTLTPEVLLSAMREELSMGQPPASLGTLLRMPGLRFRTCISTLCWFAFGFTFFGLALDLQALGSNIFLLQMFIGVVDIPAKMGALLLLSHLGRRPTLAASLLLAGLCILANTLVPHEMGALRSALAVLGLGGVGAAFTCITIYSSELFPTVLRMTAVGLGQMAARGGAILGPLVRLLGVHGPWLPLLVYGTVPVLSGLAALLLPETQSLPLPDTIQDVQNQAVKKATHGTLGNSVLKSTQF

OATP-1B1 = target: T5, OATP-1B1 (Homo sapiens, UniProt Q9Y6L6); assay: OATP-1B1 expressing oocytes, [3H]estrone sulfate uptake inhibition; assay type: cell-based; conditions: OATP-1B1 IC50, substrate [3H]estrone sulfate, value in nM
T5 sequence (Q9Y6L6 1-691): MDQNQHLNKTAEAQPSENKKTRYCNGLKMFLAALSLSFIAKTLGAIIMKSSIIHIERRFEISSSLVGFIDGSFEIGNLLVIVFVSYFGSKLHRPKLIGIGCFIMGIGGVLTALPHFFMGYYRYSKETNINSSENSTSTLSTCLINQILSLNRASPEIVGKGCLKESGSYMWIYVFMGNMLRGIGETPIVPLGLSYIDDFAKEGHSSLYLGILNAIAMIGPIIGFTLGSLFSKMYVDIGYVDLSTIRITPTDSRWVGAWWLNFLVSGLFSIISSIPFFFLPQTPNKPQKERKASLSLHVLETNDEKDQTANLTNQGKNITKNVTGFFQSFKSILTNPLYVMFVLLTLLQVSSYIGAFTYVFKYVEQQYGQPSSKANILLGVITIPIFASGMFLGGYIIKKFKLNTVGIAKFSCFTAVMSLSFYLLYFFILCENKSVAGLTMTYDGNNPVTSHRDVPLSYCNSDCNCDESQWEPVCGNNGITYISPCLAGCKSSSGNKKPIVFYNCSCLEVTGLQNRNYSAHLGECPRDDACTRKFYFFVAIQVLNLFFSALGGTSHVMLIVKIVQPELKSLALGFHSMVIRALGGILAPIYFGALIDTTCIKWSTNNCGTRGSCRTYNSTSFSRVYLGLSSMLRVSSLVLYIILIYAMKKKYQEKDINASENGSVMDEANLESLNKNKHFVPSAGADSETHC
Outline: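 Xenopus laevis oocytes were defolliculated with collagenase, and stage IV–V oocytes were injected with 25 ng capped cRNA. They were kept 2–3 days at 18 ± 2 °C in ND96, pH 7.4. Uptake ran at room temperature in ND96 with test compound, using [3H]estrone sulfate for OATP1B1 and 2B1 and [3H]estradiol-17β-glucuronide for OATP1B3. Oocytes were washed in ice-cold ND96, solubilised in 5% SDS and counted by scintillation, with control-oocyte uptake subtracted.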

[1] = Rat pharmacokinetic study; assay type: in vivo; conditions: male, Sprague-Dawley, whole blood
Outline: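 Adult male Sprague-Dawley rats (286 ± 12 g) were fasted 12–15 hr, n=5 per route. IV dosing was a bolus of about 300 µL over 30 sec into the orbital sinus under isoflurane, from aqueous 10% DMSO solution. Oral dosing was a CMC-formulated capsule, 19.6 mg/kg, followed by 500 µL water. Tail-vein blood was collected into K2EDTA from 0.083 to 24 hr (iv) or 0.5 to 30 hr (oral). Test compound was extracted with internal standard and quantified by LC/MS-MS (ESI−) against blood standard curves; LOQ 1.08 ng/mL.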

Chain of hOAT10 (Q9Y226 whole entry): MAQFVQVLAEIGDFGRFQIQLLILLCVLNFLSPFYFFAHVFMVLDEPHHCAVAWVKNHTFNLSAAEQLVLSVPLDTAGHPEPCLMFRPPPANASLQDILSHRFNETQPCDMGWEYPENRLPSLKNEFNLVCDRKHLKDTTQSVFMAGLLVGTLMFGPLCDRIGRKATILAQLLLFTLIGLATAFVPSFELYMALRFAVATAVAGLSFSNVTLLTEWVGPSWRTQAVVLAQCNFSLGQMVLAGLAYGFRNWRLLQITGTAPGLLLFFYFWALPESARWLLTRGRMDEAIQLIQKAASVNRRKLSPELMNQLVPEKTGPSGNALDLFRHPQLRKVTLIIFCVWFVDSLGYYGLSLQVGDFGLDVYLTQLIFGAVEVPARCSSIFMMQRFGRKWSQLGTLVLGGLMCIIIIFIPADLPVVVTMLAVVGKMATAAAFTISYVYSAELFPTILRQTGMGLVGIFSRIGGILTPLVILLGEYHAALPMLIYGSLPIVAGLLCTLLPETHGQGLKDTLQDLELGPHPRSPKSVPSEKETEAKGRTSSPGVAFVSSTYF

Row | SMILES | [14C]UA uptake inhibition via hNPT4, inhibitor outside (hNPT4) | [14C]UA uptake inhibition via hNPT4, inhibitor inside (hNPT4; inhibitor injected inside the oocyte) | [14C]UA uptake inhibition via hOAT3, inhibitor inside (hOAT3) | [14C]UA uptake inhibition via hOAT1, inhibitor inside (hOAT1) | 14C-uric acid transport via hOAT10, inhibitor outside (hOAT10; inhibitor in incubation media) | [14C]UA uptake inhibition via hOAT10, inhibitor outside (hOAT10; inhibitor in uptake solution) | [14C]UA uptake inhibition via hOAT10, inhibitor inside (hOAT10) | [14C]UA uptake inhibition via hOAT10, inhibitor inside (hOAT10; listed as benzbromarone) | Effect on Vmax for [14C]UA uptake (hURAT1; 0.1 µM benzbromarone, 0.3 µM 6-hydroxy benzbromarone in uptake solution) | [14C]UA uptake inhibition via hURAT1, inhibitor inside (hURAT1; inhibitor injected inside the oocyte, [14C]UA 10 µM) | IC50 (OATP-1B1) [nM] | AUC(0-t) ([1]; iv, 0.43 mg/kg) [ng·h/mL] | half-life ([1]; iv, 0.43 mg/kg, T1/2, rat, iv orbital sinus dosing 0.43 mg/Kg) [h] | AUC(0-t) ([1]; po, 19.6 mg/kg) [ng·h/mL] | Cmax ([1]; po, 19.6 mg/kg) [ng/mL] | Tmax ([1]; po, 19.6 mg/kg) [h]
1 | CCCN(CCC)S(=O)(=O)c1ccc(C(=O)O)cc1 [Compound 1, probenecid] | dose-dependent inhibition | moderate inhibition | profound inhibition | – | – | – | – | – | – | – | – | – | – | – | – | –
2 | CCc1oc2ccccc2c1C(=O)c1cc(Br)c(O)c(Br)c1 [Compound 2, benzbromarone] | dose-dependent inhibition | – | not readily inhibited | not readily inhibited | roughly 50 % of control | dose-dependent effect | did not display this effect | did not produce a statistically different uptake as compared to control | reduced | did not produce a profound inhibition | – | – | – | – | – | –
3 | CCc1oc2cc(F)ccc2c1C(=O)c1cc(Br)c(O)c(Br)c1 [Compound 5, (3,5-dibromo-4-hydroxyphenyl)(2-ethyl-6-fluorobenzofuran-3-yl)methanone] | – | – | – | – | – | – | – | – | – | – | 739 | 2090 ± 119 | ~3 | 60600 ± 7900 | 6460 to 6470 | 2 to 3
